Measured values taken from ChEMBL document CHEMBL5247671, “Design and Synthesis of Pyrazole-Based Macrocyclic Kinase Inhibitors Targeting BMPR2” (ACS Med Chem Lett, 2023).
Where “and” joins values, the source holds several entries; their conditions need not be identical. Equal entries are not always repeated.

What was measured:
[1] = molecular target: T1, MAP/microtubule affinity-regulating kinase 4 (Homo sapiens) (UniProt Q96L34); experiment: Inhibition of recombinant MARK4 (unknown origin) at 10 uM by DSF assay relative to staurosporine
T1 sequence (whole entry): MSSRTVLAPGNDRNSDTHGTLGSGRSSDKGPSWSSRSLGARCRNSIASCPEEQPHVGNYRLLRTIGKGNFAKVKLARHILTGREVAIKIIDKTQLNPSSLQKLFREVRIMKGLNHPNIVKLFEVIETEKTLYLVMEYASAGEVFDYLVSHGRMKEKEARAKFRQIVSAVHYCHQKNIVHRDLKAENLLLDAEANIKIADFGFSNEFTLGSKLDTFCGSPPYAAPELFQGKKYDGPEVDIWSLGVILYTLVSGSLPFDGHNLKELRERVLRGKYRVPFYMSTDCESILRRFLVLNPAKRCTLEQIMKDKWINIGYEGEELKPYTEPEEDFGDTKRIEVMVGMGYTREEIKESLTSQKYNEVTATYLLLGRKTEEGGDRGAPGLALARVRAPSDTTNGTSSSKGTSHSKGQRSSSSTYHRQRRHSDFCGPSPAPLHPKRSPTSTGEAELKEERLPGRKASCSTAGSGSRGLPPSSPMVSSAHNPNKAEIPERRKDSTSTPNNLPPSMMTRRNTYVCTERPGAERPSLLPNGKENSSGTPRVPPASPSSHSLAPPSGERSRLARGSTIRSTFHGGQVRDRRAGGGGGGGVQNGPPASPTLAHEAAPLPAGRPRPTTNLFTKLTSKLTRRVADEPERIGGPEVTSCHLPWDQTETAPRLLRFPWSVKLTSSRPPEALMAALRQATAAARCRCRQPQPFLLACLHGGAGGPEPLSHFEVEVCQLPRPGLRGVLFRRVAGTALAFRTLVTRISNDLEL
Procedure, shortened: (§1)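 Differential scanning fluorimetry on an in-house panel of 90 recombinant kinases. Stabilization is read as the shift in melting temperature (ΔTm) relative to ligand-free protein. Staurosporine served as the positive control, and binding was also compared against its ΔTm.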

[2] = molecular target: MAP/microtubule affinity-regulating kinase 3 (Homo sapiens) (UniProt P27448); experiment: Inhibition of recombinant MARK3 (unknown origin) at 10 uM by DSF assay relative to staurosporine; procedure, shortened: as §1
Sequence of MAP/microtubule affinity-regulating kinase 3 (Homo sapiens) (P27448 whole entry, looked up): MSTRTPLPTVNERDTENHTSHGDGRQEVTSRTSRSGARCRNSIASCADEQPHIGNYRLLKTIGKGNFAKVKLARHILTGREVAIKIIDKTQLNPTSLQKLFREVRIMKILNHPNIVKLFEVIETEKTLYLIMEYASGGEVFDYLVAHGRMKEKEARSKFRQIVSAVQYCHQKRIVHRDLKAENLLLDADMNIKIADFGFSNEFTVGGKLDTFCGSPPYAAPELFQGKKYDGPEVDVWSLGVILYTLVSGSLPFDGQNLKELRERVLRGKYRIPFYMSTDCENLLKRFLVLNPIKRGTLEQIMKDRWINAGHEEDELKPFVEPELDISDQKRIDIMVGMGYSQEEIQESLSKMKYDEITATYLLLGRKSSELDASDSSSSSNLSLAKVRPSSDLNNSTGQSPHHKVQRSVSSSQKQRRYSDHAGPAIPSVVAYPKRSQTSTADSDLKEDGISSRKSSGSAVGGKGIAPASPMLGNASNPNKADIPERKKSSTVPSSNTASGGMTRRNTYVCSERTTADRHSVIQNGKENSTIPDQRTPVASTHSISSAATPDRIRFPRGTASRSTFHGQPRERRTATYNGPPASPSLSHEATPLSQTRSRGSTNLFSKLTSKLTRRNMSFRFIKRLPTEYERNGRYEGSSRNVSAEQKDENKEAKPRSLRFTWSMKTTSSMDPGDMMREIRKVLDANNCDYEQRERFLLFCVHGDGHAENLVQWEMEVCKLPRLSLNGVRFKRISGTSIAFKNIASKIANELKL

[3] = molecular target: BMP-2-inducible protein kinase (Homo sapiens) (UniProt Q9NSY1); experiment: Binding affinity to recombinant BMP2K (unknown origin) assessed as change in melting temperature at 10 uM by DSF assay; procedure, shortened: as §1
Sequence of BMP-2-inducible protein kinase (Homo sapiens) (Q9NSY1 whole entry, looked up): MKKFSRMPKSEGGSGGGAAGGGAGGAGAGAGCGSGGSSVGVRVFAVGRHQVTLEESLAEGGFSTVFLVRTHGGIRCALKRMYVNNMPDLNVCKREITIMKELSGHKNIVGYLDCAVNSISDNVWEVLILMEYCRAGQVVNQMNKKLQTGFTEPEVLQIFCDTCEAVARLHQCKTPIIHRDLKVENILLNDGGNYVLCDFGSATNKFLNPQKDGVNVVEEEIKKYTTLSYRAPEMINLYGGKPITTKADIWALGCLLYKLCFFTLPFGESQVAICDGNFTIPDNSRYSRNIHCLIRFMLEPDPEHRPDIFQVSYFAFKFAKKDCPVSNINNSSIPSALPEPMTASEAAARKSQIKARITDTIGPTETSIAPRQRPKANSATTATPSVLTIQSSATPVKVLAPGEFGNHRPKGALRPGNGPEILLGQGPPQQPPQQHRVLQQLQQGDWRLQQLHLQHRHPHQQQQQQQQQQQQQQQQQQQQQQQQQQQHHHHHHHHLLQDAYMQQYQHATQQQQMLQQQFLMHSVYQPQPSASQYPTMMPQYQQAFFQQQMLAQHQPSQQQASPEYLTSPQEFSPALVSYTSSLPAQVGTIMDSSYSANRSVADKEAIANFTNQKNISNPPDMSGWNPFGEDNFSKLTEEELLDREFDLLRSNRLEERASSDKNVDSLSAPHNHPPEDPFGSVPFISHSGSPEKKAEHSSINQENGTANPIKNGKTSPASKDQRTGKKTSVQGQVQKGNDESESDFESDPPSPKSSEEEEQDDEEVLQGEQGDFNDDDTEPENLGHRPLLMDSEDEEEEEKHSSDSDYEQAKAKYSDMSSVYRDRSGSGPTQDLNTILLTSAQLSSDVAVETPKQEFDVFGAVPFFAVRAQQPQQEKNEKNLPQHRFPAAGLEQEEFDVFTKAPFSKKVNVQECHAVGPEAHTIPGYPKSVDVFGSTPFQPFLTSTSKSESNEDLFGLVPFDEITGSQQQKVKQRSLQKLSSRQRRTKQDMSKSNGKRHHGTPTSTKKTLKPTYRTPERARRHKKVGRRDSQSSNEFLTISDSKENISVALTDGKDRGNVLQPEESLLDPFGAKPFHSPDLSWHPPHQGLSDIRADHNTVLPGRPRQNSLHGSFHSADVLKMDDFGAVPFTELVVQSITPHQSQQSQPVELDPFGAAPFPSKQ

[4] = molecular target: Cyclin-dependent kinase 2 (Homo sapiens) (UniProt P24941); experiment: Binding affinity to recombinant CDK2 (unknown origin) assessed as change in melting temperature at 10 uM by DSF assay; procedure, shortened: as §1
[5] = molecular target: T2, Bone morphogenetic protein receptor type-2 (Homo sapiens) (UniProt Q13873); experiment: Binding affinity to recombinant BMPR2 (unknown origin) assessed as change in melting temperature at 10 uM by DSF assay; procedure, shortened: as §1
T2 sequence (whole entry): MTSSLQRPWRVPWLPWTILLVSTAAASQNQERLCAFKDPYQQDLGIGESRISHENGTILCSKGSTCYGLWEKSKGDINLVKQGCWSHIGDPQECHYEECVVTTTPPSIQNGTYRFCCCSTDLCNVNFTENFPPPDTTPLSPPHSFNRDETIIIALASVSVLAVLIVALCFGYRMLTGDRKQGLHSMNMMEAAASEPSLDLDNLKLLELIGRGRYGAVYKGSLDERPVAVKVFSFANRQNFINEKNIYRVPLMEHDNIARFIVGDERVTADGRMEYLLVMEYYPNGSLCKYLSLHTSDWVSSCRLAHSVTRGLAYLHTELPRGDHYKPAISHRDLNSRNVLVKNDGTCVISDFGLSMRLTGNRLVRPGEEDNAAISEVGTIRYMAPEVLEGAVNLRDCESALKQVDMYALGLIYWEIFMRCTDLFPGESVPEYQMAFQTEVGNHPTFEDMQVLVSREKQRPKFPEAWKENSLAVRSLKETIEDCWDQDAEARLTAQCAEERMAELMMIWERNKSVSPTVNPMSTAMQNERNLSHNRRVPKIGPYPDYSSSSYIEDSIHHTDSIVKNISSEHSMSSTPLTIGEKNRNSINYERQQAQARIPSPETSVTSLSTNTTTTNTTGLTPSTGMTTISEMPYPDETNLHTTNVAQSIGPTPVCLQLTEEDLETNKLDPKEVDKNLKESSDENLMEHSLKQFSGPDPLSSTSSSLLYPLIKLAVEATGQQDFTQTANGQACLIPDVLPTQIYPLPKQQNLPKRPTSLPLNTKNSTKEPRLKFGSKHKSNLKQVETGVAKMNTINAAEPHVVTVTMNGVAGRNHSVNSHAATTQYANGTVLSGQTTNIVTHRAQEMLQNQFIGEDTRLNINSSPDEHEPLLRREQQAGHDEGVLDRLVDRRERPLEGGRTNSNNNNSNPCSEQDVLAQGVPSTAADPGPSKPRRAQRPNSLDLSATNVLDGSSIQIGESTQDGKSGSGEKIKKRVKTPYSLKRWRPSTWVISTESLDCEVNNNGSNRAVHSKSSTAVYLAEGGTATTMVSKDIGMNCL

[6] = molecular target: Glycogen synthase kinase-3 beta (Homo sapiens, UniProt P49841); experiment: Inhibition of N-terminal NanoLuc-fused full length lysed GSK3B (unknown origin) transfected in HEK293T cells incubated for 2 hrs in presence of tracer K8 by NanoBRET assay; type: cell-based
Sequence of Glycogen synthase kinase-3 beta (P49841 whole entry, the tested form may be a part): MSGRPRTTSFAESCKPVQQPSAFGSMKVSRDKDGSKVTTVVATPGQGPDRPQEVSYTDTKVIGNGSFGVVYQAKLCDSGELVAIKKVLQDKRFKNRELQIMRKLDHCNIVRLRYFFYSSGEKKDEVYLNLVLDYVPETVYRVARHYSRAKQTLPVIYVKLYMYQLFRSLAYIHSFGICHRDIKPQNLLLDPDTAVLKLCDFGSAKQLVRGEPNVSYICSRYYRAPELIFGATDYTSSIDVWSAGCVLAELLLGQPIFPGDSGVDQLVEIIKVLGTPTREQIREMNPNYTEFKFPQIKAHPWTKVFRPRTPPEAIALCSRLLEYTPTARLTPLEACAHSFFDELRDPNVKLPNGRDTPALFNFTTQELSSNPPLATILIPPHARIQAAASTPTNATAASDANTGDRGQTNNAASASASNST
Procedure, shortened: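 GSK3B NanoBRET run in the lysed mode, with cells permeabilized by digitonin to bypass compound cell penetration. EC50 values were derived from tracer displacement.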

[7] = molecular target: MAP/microtubule affinity-regulating kinase 3 (Homo sapiens) (UniProt P27448); experiment: Binding affinity to recombinant MARK3 (unknown origin) assessed as change in melting temperature at 10 uM by DSF assay; procedure, shortened: as §1
[8] = molecular target: T3, Bone morphogenetic protein receptor type-2 (Homo sapiens, UniProt Q13873); experiment: Inhibition of BMPR2 (174 to end residues) (unknown origin) using MBP as substrate incubated for 60 mins in presence of ATP by ADP Glo assay
T3 sequence (Q13873 whole entry): T2 sequence (whole entry)
Procedure, shortened: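 Enzymatic inhibition of the BMPR2 kinase was read out by ADP-Glo detection of ADP formed, and IC50 values were derived from concentration–response data.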

[9] = molecular target: T3, Bone morphogenetic protein receptor type-2; experiment: Inhibition of BMPR2 (unknown origin) assessed as dissociation constant by ITC assay
Procedure, shortened: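 Binding measured by isothermal titration calorimetry against the recombinant BMPR2 kinase domain. Thermodynamic binding parameters, including the dissociation constant, were derived from the titration data.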

- inhibition [1]: 23%
- inhibition [2]: 22%
- ΔTm [3]: 5.8 °C and 5.3 °C
- ΔTm [4]: 3.3 °C
- ΔTm [5]: 5.8 °C
- IC50 [6]: 2300 nM
- ΔTm [7]: 3.9 °C
- IC50 [8]: 506 nM
- Kd [9]: 83.5 nM
Structure (SMILES): O=C1NCCc2ccc(cc2)Nc2nccc(n2)Nc2cc1[nH]n2
